Consider 26 molecules from ChEMBL document CHEMBL1140662, “Benzo[b]thiophene-based histone deacetylase inhibitors” (Bioorg Med Chem Lett, 2007).

For orientation: IC50 means the concentration at which inhibition is half-maximal. High values mean a need for much substance, low ones inhibition by little substance. Broadly, the inhibition is the drop in the measured response relative to a control, in per cent. Low values mean a weak effect, high ones a strong effect.

Test [1] in a line: Antiproliferative activity against mouse SC9 cells. Type of test: functional, cell-based. The gist of the method: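 Murine erythroleukemia SC-9 cells were exposed to vehicle or increasing compound concentrations for 48 h, and proliferation was read by MTS assay. IC50 values are means of three experiments.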
Test [2] deals with T1, Histone deacetylase 1 (Homo sapiens, UniProt Q13547). Briefly: Inhibition of HDAC1. The method, boiled down: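 Epitope-tagged human HDAC1 complex, immuno-purified from stably expressing mammalian cells, tested against a commercial HDAC substrate. IC50 values are means of three experiments.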
T1 sequence (Q13547 whole entry): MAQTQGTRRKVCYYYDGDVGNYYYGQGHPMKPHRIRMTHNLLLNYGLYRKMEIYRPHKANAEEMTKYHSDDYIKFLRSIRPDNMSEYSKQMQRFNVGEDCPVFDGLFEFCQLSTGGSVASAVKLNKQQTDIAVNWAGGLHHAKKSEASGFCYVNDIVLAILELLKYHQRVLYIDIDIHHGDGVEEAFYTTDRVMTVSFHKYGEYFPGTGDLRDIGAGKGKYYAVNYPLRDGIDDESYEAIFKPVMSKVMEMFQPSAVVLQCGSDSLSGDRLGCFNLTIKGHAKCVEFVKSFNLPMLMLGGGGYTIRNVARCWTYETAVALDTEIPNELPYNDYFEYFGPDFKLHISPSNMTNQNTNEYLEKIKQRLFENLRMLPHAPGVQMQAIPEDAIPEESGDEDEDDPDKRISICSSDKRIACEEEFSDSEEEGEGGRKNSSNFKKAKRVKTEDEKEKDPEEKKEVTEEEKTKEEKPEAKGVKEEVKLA
The target in test [3] is T1, Histone deacetylase 1. Briefly: Inhibition of HDAC1 at 10 uM.

As to `CC[C@H](C(=O)Nc1ccc2cc(C(=O)NO)sc2c1)c1ccccc1`, the results for the IC50 (in test [1]; against Histone deacetylase 1 [2]) were 140 nM and 20 nM, respectively.
For the molecule `O=C(NO)c1cc2ccc(CNCc3ccccc3)cc2s1`, the 50% inhibitory concentration (IC50) in test [1] stood at 160 nM; at Histone deacetylase 1 [2], 50 nM.
On to `O=C(NCc1ccc2cc(C(=O)NO)sc2c1)c1ccccc1`, for which the IC50 in test [1] was 190 nM; against Histone deacetylase 1 [2] it was 10 nM.
Take `O=C(Cc1ccccc1)Nc1ccc2cc(C(=O)NO)sc2c1`: the figures for the concentration for half-maximal inhibition (IC50) (in test [1]; against Histone deacetylase 1 [2]) were 220 nM and 10 nM, respectively.
`O=C(Cc1ccccc1)Nc1ccc2sc(C(=O)NO)cc2c1`: the IC50 in test [1] is 1160 nM; at Histone deacetylase 1 [2], 30 nM.
Consider `COc1ccc(CC(=O)Nc2ccc3cc(C(=O)NO)sc3c2)cc1`, for which the IC50 amounted to 205 nM in test [1] and 20 nM against Histone deacetylase 1 [2].
Consider `O=C(NO)c1cc2cc(CNc3ccccc3)ccc2s1`, for which the half-maximal inhibitory concentration (IC50) was 4870 nM in test [1] and 175 nM against Histone deacetylase 1 [2].
Regarding `O=C(NCCc1ccccc1)c1ccc2sc(C(=O)NO)cc2c1`, the results for the IC50 (in test [1]; at Histone deacetylase 1 [2]) were 5330 nM and 155 nM, respectively.
As to `O=C(Nc1ccc2cc(C(=O)NO)sc2c1)c1ccccc1`, in test [1], the IC50 came out at 2900 nM.
Take `CC[C@@H](C(=O)Nc1ccc2cc(C(=O)NO)sc2c1)c1ccccc1`: the 50% inhibitory concentration (IC50) worked out at 530 nM in test [1] and 60 nM against Histone deacetylase 1 [2].
For the molecule `O=C(NO)c1cccs1`, on Histone deacetylase 1 [2], the IC50 was determined as 6600 nM.
On to `O=C(NO)c1cc2ccc(CNc3ccccc3)cc2s1`, for which the 50% inhibitory concentration (IC50) in test [1] was found to be 1780 nM; against Histone deacetylase 1 [2], 45 nM.
For the molecule `O=C(NCc1ccccc1)c1ccc2cc(C(=O)NO)sc2c1`, the concentration for half-maximal inhibition (IC50) stood at 1100 nM in test [1] and 55 nM against Histone deacetylase 1 [2].
The corresponding values for `O=C(NCc1ccccc1)c1ccc2sc(C(=O)NO)cc2c1` are 1700 nM and 75 nM.
`CCC(C(=O)Nc1ccc2cc(C(=O)NO)sc2c1)c1ccccc1` (stereo unspecified): the IC50 in test [1] was 225 nM; at Histone deacetylase 1 [2] it was 40 nM.
The matching figures for `O=C(Nc1ccccc1)c1ccc2sc(C(=O)NO)cc2c1`: 6140 nM and 600 nM.
Molecule `COC(=O)c1ccc2cc(C(=O)NO)sc2c1` had an IC50 in test [1] of 13900 nM.
For `O=C(NO)c1ccsc1`, the IC50 at Histone deacetylase 1 [2] stood at 9700 nM.
In the case of `O=C(NO)c1cc2cc(CNCc3ccccc3)ccc2s1`, half-maximal inhibition in test [1] (IC50) required 475 nM.
`O=C(NO)c1cc2ccc(CNCCc3ccccc3)cc2s1`: the 50% inhibitory concentration (IC50) in test [1] was determined as 455 nM; against Histone deacetylase 1 [2], 128 nM.
The matching figures for `O=C(Cc1ccccc1)NCc1ccc2cc(C(=O)NO)sc2c1`: 1220 nM and 70 nM.
In the case of `O=C(Cc1ccc(F)cc1)Nc1ccc2cc(C(=O)NO)sc2c1`, the figures for the IC50 (in test [1]; at Histone deacetylase 1 [2]) were 230 nM and 20 nM, respectively.
At Histone deacetylase 1 [3], `O=C(NO)c1csc2ccccc12` had an inhibition of 38%.
Regarding `O=C(CCc1ccccc1)Nc1ccc2cc(C(=O)NO)sc2c1`, the concentration for half-maximal inhibition (IC50) in test [1] came to 5580 nM; against Histone deacetylase 1 [2], 55 nM.
The matching figures for `O=C(NC(c1ccccc1)c1ccccc1)c1ccc2cc(C(=O)NO)sc2c1`: 2960 nM and 285 nM.
For `O=C(NO)c1cc2cc(CNCCc3ccccc3)ccc2s1`, the values for the half-maximal inhibitory concentration (IC50) (in test [1]; at Histone deacetylase 1 [2]) were 945 nM and 200 nM, respectively.
